From ChEMBL document CHEMBL1157268, “ent-Labdane diterpenoids from Andrographis paniculata” (2006)
Active and inactive are the calls of the source. No cut-off for these calls is given here.

Legend:
[1] = tested on: Aspergillus niger; experiment: Antimicrobial activity against Aspergillus niger at 10 ug/ml by disk diffusion assay; type: functional, organism-based
Summary of the method: (§1)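 Qualitative screen on agar plates: each diterpenoid applied to disks at 10 µg/mL and tested in parallel against eight strains (B. subtilis, S. aureus, E. coli, M. luteus, S. lutea, C. albicans, C. sake, A. niger). Growth inhibition was scored as a clear inhibition zone around the disk, with zone diameter in mm as the read-out.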

[2] = tested on: Micrococcus luteus; experiment: Antimicrobial activity against Micrococcus luteus at 10 ug/ml by disk diffusion assay; type: functional, organism-based; summary of the method: as §1
[3] = tested on: Escherichia coli; experiment: Antimicrobial activity against Escherichia coli at 10 ug/ml by disk diffusion assay; type: functional, organism-based; summary of the method: as §1
[4] = tested on: Bacillus subtilis; experiment: Antimicrobial activity against Bacillus subtilis at 10 ug/ml by disk diffusion assay; type: functional; settings: for zone of inhibition at 10 µg/mL: read-out: IZ; summary of the method: as §1
[5] = tested on: Staphylococcus aureus; experiment: Antimicrobial activity against Staphylococcus aureus at 10 ug/ml by disk diffusion assay; type: functional, organism-based; summary of the method: as §1
[6] = tested on: [Candida] sake; experiment: Antimicrobial activity against Candida sake at 10 ug/ml by disk diffusion assay; type: functional, organism-based; summary of the method: as §1
[7] = tested on: Candida albicans; experiment: Antimicrobial activity against Candida albicans at 10 ug/ml by disk diffusion assay; type: functional, organism-based; summary of the method: as §1

With `C=C1CCC2C(C)(CO)C(O)CCC2(C)C1/C=C/C1=CC(C2(CCC3=CCOC3=O)C(=C)CCC3C(C)(CO)C(O)CCC32C)OC1=O` (stereo not given) the Activity [1] was “inactive”, the Activity [2] was “inactive” and the Activity [3] was “inactive”. The Activity [4] was “inactive”, the Activity [5] was “inactive” and the Activity [6] was “inactive”. The Activity [7] was “inactive”.
For `C=C1CC[C@@H]2[C@](C)(CO)[C@H](O[C@@H]3O[C@H](CO)[C@@H](O)[C@H](O)[C@H]3O)CC[C@@]2(C)[C@@H]1C/C=C1/C(=O)OC[C@H]1O`, the Activity [1] was “inactive”, the Activity [2] was “inactive” and the Activity [3] was “inactive”. The Activity [4] was “inactive”, the Activity [5] was “inactive” and the Activity [6] was “inactive”. For the same compound, the Activity [7] was “inactive”.
For `C[C@]1(CO)[C@H]2CC[C@H](CO)[C@@H](CCC3=CCOC3=O)[C@]2(C)CC[C@H]1O`, the Activity [1] was “inactive”, the Activity [2] was “inactive” and the Activity [3] was “inactive”. The Activity [4] was “inactive”, the Activity [5] was “inactive” and the Activity [6] was “inactive”. The Activity [7] was “inactive”.
With `C=C1CC[C@@H]2[C@](C)(CO)[C@H](O)CC[C@@]2(C)[C@@H]1/C=C/C1=CCOC1=O` the Activity [1] was “inactive”, the Activity [2] was “inactive” and the Activity [3] was “inactive”. The zone of inhibition at 10 µg/mL [4] was 7 mm, the Activity [5] was “inactive” and the Activity [6] was “inactive”. For the same compound, the Activity [7] was “inactive”.
For `C=C1CC[C@@H]2[C@](C)(CO[C@@H]3O[C@H](CO)[C@@H](O)[C@H](O)[C@H]3O)[C@H](O)CC[C@@]2(C)[C@@H]1C/C=C1/C(=O)OC[C@H]1O`, the Activity [1] was “inactive”, the Activity [2] was “inactive” and the Activity [3] was “inactive”. For the same compound, the Activity [4] was “inactive”, the Activity [5] was “inactive” and the Activity [6] was “inactive”. For the same compound, the Activity [7] was “inactive”.
In the case of `C=C1CC[C@@H]2[C@](C)(CO)[C@H](O)CC[C@@]2(C)[C@@H]1C/C=C1\C(=O)OCC1O` (stereo not given in full) [ISOANDROGRAPHOLIDE], the Activity [1] is reported as “inactive”, the Activity [2] is reported as “inactive” and the Activity [3] is reported as “inactive”. For the same compound, the zone of inhibition at 10 µg/mL [4] was 7 mm, the Activity [5] was “inactive” and the Activity [6] was “inactive”. For the same compound, the Activity [7] was “inactive”.
`C=C1CC[C@@H]2C(C)(C)[C@H](O[C@@H]3O[C@H](CO)[C@@H](O)[C@H](O)[C@H]3O)CC[C@@]2(C)[C@@H]1CCC1=CCOC1=O` was tested, and the Activity [1] was “inactive”, the Activity [2] was “inactive” and the Activity [3] was “inactive”. The Activity [4] was “inactive”, the Activity [5] was “inactive” and the Activity [6] was “inactive”. The Activity [7] was “inactive”.
With `C=C1CC[C@@H]2[C@](C)(CO)[C@H](O)CC[C@@]2(C)[C@@H]1CCC1=CCOC1=O` the Activity [1] was “inactive”, the Activity [2] was “inactive” and the Activity [3] was “inactive”. For the same compound, the Activity [4] was “inactive”, the Activity [5] was “inactive” and the Activity [6] was “inactive”. For the same compound, the Activity [7] was “inactive”.
With `C=C1CC[C@@H]2[C@](C)(CO[C@@H]3O[C@H](CO)[C@@H](O)[C@H](O)[C@H]3O[C@@H]3OC[C@](O)(CO)[C@H]3O)CCC[C@@]2(C)[C@@H]1CCC1=CCOC1=O` the Activity [1] was “inactive”, the Activity [2] was “inactive” and the Activity [3] was “inactive”. For the same compound, the Activity [4] was “inactive”, the Activity [5] was “inactive” and the Activity [6] was “inactive”. For the same compound, the Activity [7] was “inactive”.
`C=C1CC[C@H]2[C@@](C)(CC[C@@H](O)[C@@]2(C)CO)[C@@H]1C(=O)/C=C1\CCOC1=O` was tested, and the Activity [1] was “inactive”, the Activity [2] was “inactive” and the Activity [3] was “inactive”. The Activity [4] was “inactive”, the Activity [5] was “inactive” and the Activity [6] was “inactive”. The Activity [7] was “inactive”.
For `C=C1CC[C@@H]2[C@](C)(CO)[C@H](O)CC[C@@]2(C)[C@@H]1C[C@@H](O)C1C(=O)OC[C@H]1O` (stereo not given in full), the Activity [1] was “inactive”, the Activity [2] was “inactive” and the Activity [3] was “inactive”. For the same compound, the Activity [4] was “inactive”, the Activity [5] was “inactive” and the Activity [6] was “inactive”. The Activity [7] was “inactive”.
In the case of `C=C1CC[C@@H]2[C@](C)(CO)[C@H](O)CC[C@@]2(C)[C@@H]1C/C=C1/C(=O)OC[C@H]1O`, the Activity [1] is reported as “inactive”, the Activity [2] is reported as “inactive” and the Activity [3] is reported as “inactive”. For the same compound, the Activity [4] was “inactive”, the Activity [5] was “inactive” and the Activity [6] was “inactive”. The Activity [7] was “inactive”.
`C=C1CC[C@H]2[C@@](C)(CCC[C@@]2(C)C(=O)O[C@@H]2O[C@H](CO)[C@@H](O)[C@H](O)[C@H]2O)[C@@H]1CC/C(=C/CO)CO` was tested, and the Activity [1] was “inactive”, the Activity [2] was “inactive” and the Activity [3] was “inactive”. For the same compound, the Activity [4] was “inactive”, the Activity [5] was “inactive” and the Activity [6] was “inactive”. The Activity [7] was “inactive”.
With `C=C1CC[C@@H]2[C@](C)(CO)CCC[C@@]2(C)[C@@H]1CCC1=CCOC1=O` [ANDROGRAPANIN] the Activity [1] was “inactive”, the Activity [2] was “inactive” and the Activity [3] was “inactive”. For the same compound, the zone of inhibition at 10 µg/mL [4] was 7 mm, the Activity [5] was “inactive” and the Activity [6] was “inactive”. The Activity [7] was “inactive”.
With `C=C1CC[C@@H]2[C@](C)(CO[C@@H]3O[C@H](CO)[C@@H](O)[C@H](O)[C@H]3O)CCC[C@@]2(C)[C@@H]1CCC1=CCOC1=O` the Activity [1] was “inactive”, the Activity [2] was “inactive” and the Activity [3] was “inactive”. The Activity [4] was “inactive”, the Activity [5] was “inactive” and the Activity [6] was “inactive”. The Activity [7] was “inactive”.
`C=C1CC[C@@H]2[C@](C)(CO)[C@H](O)CC[C@@]2(C)[C@@H]1C[C@@H](O)C1=CCOC1=O` was tested, and the Activity [1] was “inactive”, the Activity [2] was “inactive” and the Activity [3] was “inactive”. The zone of inhibition at 10 µg/mL [4] was 7 mm, the Activity [5] was “inactive” and the Activity [6] was “inactive”. For the same compound, the Activity [7] was “inactive”.
With `C=C1CC[C@@H]2[C@](C)(CO[C@@H]3O[C@H](CO)[C@@H](O)[C@H](O)[C@H]3O)[C@H](O)CC[C@@]2(C)[C@@H]1/C=C/C1=CCOC1=O` the Activity [1] was “inactive”, the Activity [2] was “inactive” and the Activity [3] was “inactive”. For the same compound, the Activity [4] was “inactive”, the Activity [5] was “inactive” and the Activity [6] was “inactive”. For the same compound, the Activity [7] was “inactive”.
`C=C1CC[C@@H]2[C@](C)(CO[C@@H]3O[C@H](CO)[C@@H](O)[C@H](O)[C@H]3O)[C@H](O)CC[C@@]2(C)[C@@H]1CCC1=CCOC1=O` was tested, and the Activity [1] was “inactive”, the Activity [2] was “inactive” and the Activity [3] was “inactive”. For the same compound, the Activity [4] was “inactive”, the Activity [5] was “inactive” and the Activity [6] was “inactive”. For the same compound, the Activity [7] was “inactive”.
`C[C@]1(CO)[C@H]2CC[C@]3(CO3)[C@@H](CCC3=CCOC3=O)[C@]2(C)CC[C@H]1O` was tested, and the Activity [1] was “inactive”, the Activity [2] was “inactive” and the Activity [3] was “inactive”. For the same compound, the Activity [4] was “inactive”, the Activity [5] was “inactive” and the Activity [6] was “inactive”. The Activity [7] was “inactive”.
`C=C1CC[C@@H]2[C@](C)(CO)[C@H](O)CC[C@@]2(C)[C@@H]1C(O)/C=C1\CCOC1=O` (stereo not given in full) was tested, and the Activity [1] was “inactive”, the Activity [2] was “inactive” and the Activity [3] was “inactive”. For the same compound, the Activity [4] was “inactive”, the Activity [5] was “inactive” and the Activity [6] was “inactive”. The Activity [7] was “inactive”.
